Data published in ChEMBL document CHEMBL5724801, “EUbOPEN Chemogenomics Library - Multiplex” (2024).
“And” between values parts separate entries of the source, which are not always exact repeats. Equal values may be shown once.

Tested on: HEK-293T
Test: Multiplex assay against HEK293T
Assay type: toxicity, cell-based
Conditions: human
Outline: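 Hoechst33342, BioTracker Green Microtubule Cytoskeleton Dye, MitoTracker Red and Annexin V Alexa Fluor 680 were added to live cells at seeding, and imaging on a CQ1 microscope at 37°C and 5% CO2 followed compound addition. Gating by CellPathfinder machine learning separated cells into Hoechst high-intensity objects or normal cells, then normal cells into healthy, pyknosed or fragmented nuclei, then pyknosed cells into mitotic or apoptotic. Per cents of healthy-nucleus cells are reported for the tubulin, mitochondrial-mass and membrane-permeability phenotypes.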

[1] = 12 h, 1 µM, compound concentration 1 uM
[2] = 12 h, 10 µM, compound concentration 10 uM
[3] = 24 h, 1 µM, compound concentration 1 uM
[4] = 24 h, 10 µM, compound concentration 10 uM
[5] = 48 h, 1 µM, compound concentration 1 uM
[6] = 48 h, 10 µM, compound concentration 10 uM

Compound: COc1cccc2c1c(NS(=O)(=O)c1ccc(Cl)s1)nn2Cc1cccc(CNC(=O)C(C)(C)O)c1
- Population Apoptotic (%) [1]: 31% and 34%
- Population Fragmented Nuclei (%) [1]: 6% and 7%
- Population Healthy Nuclei (%) [1]: 82% and 77%
- Population Hoechst High Intensity Objects (%) [1]: 6% and 10%
- Population Membrane Permeable-Phenotype (%) [1]: 0%
- Population Mitochondria Different-Phenotype (%) [1]: 39% and 52%
- Population Mitotic Cells (%) [1]: 68% and 65%
- Population Normal (%) [1]: 93% and 89%
- Population Pyknosed Nuclei (%) [1]: 10% and 15%
- Population Tubulin-Different-Phenotype (%) [1]: 26% and 23%
- Total Cell Count [1]: 469 and 315
- Population Apoptotic (%) [2]: 42% and 35%
- Population Fragmented Nuclei (%) [2]: 6% and 5%
- Population Healthy Nuclei (%) [2]: 80% and 78%
- Population Hoechst High Intensity Objects (%) [2]: 7% and 11%
- Population Membrane Permeable-Phenotype (%) [2]: 0%
- Population Mitochondria Different-Phenotype (%) [2]: 51% and 69%
- Population Mitotic Cells (%) [2]: 57% and 65%
- Population Normal (%) [2]: 92% and 88%
- Population Pyknosed Nuclei (%) [2]: 12% and 16%
- Population Tubulin-Different-Phenotype (%) [2]: 38% and 33%
- Total Cell Count [2]: 356 and 280
- Population Apoptotic (%) [3]: 26% and 44%
- Population Fragmented Nuclei (%) [3]: 7% and 6%
- Population Healthy Nuclei (%) [3]: 81% and 84%
- Population Hoechst High Intensity Objects (%) [3]: 2% and 7%
- Population Membrane Permeable-Phenotype (%) [3]: 0%
- Population Mitochondria Different-Phenotype (%) [3]: 22% and 37%
- Population Mitotic Cells (%) [3]: 73% and 55%
- Population Normal (%) [3]: 97% and 92%
- Population Pyknosed Nuclei (%) [3]: 11% and 8%
- Population Tubulin-Different-Phenotype (%) [3]: 17% and 15%
- Total Cell Count [3]: 617 and 357
- Population Apoptotic (%) [4]: 40%
- Population Fragmented Nuclei (%) [4]: 10% and 9%
- Population Healthy Nuclei (%) [4]: 73% and 77%
- Population Hoechst High Intensity Objects (%) [4]: 5%
- Population Membrane Permeable-Phenotype (%) [4]: 0%
- Population Mitochondria Different-Phenotype (%) [4]: 34% and 46%
- Population Mitotic Cells (%) [4]: 60%
- Population Normal (%) [4]: 94%
- Population Pyknosed Nuclei (%) [4]: 16% and 12%
- Population Tubulin-Different-Phenotype (%) [4]: 23% and 22%
- Total Cell Count [4]: 462 and 384
- Population Apoptotic (%) [5]: 16% and 28%
- Population Fragmented Nuclei (%) [5]: 10% and 11%
- Population Healthy Nuclei (%) [5]: 83%
- Population Hoechst High Intensity Objects (%) [5]: 2%
- Population Membrane Permeable-Phenotype (%) [5]: 0% and 2%
- Population Mitochondria Different-Phenotype (%) [5]: 18% and 21%
- Population Mitotic Cells (%) [5]: 83% and 71%
- Population Normal (%) [5]: 97%
- Population Pyknosed Nuclei (%) [5]: 6% and 4%
- Population Tubulin-Different-Phenotype (%) [5]: 11% and 10%
- Total Cell Count [5]: 1062 and 591
- Population Apoptotic (%) [6]: 26% and 35%
- Population Fragmented Nuclei (%) [6]: 16% and 8%
- Population Healthy Nuclei (%) [6]: 72% and 83%
- Population Hoechst High Intensity Objects (%) [6]: 4%
- Population Membrane Permeable-Phenotype (%) [6]: 0%
- Population Mitochondria Different-Phenotype (%) [6]: 25% and 27%
- Population Mitotic Cells (%) [6]: 73% and 65%
- Population Normal (%) [6]: 95%
- Population Pyknosed Nuclei (%) [6]: 10% and 7%
- Population Tubulin-Different-Phenotype (%) [6]: 16% and 12%
- Total Cell Count [6]: 646 and 550

Compound: CC(C)CNc1nc(N2CCN(CC3CCCOC3)CC2)ncc1C(=O)NCc1ccccc1 (stereo not drawn)
- Population Apoptotic (%) [1]: 11.7% and 11.21%
- Population Fragmented Nuclei (%) [1]: 1.89% and 4.9%
- Population Hoechst High Intensity Objects (%) [1]: 0.31% and 0%
- Population Membrane Permeable-Phenotype (%) [1]: 0%
- Population Mitotic Cells (%) [1]: 88.3% and 88.79%
- Population Normal (%) [1]: 99.69% and 100%
- Population Pyknosed Nuclei (%) [1]: 53.94% and 81.12%
- Population Tubulin-Different-Phenotype (%) [1]: 13.57% and 25%
- Total Cell Count [1]: 318 and 143
- Population Apoptotic (%) [2]: 30.6% and 27.73%
- Population Fragmented Nuclei (%) [2]: 4.29% and 5.11%
- Population Hoechst High Intensity Objects (%) [2]: 1.06% and 0%
- Population Membrane Permeable-Phenotype (%) [2]: 0%
- Population Mitochondria Different-Phenotype (%) [2]: 23.53% and 63.64%
- Population Mitotic Cells (%) [2]: 69.4% and 72.27%
- Population Normal (%) [2]: 98.94% and 100%
- Population Pyknosed Nuclei (%) [2]: 65.36% and 86.86%
- Population Tubulin-Different-Phenotype (%) [2]: 85.88% and 81.82%
- Total Cell Count [2]: 283 and 137
- Population Apoptotic (%) [3]: 21.51% and 22.81%
- Population Fragmented Nuclei (%) [3]: 1.41% and 5.26%
- Population Hoechst High Intensity Objects (%) [3]: 0.2% and 0%
- Population Membrane Permeable-Phenotype (%) [3]: 1.89% and 0%
- Population Mitochondria Different-Phenotype (%) [3]: 30.6% and 36.67%
- Population Mitotic Cells (%) [3]: 78.49% and 77.19%
- Population Normal (%) [3]: 99.8% and 100%
- Population Pyknosed Nuclei (%) [3]: 34.68% and 75%
- Population Tubulin-Different-Phenotype (%) [3]: 28.71% and 13.33%
- Population Apoptotic (%) [4]: 59.41% and 71.68%
- Population Fragmented Nuclei (%) [4]: 4.91% and 5.67%
- Population Hoechst High Intensity Objects (%) [4]: 0.61% and 0%
- Population Membrane Permeable-Phenotype (%) [4]: 0%
- Population Mitochondria Different-Phenotype (%) [4]: 72.86% and 75%
- Population Mitotic Cells (%) [4]: 40.59% and 28.32%
- Population Normal (%) [4]: 99.39% and 100%
- Population Pyknosed Nuclei (%) [4]: 52.15% and 80.14%
- Population Tubulin-Different-Phenotype (%) [4]: 90.71% and 75%
- Total Cell Count [4]: 328 and 141
- Population Apoptotic (%) [5]: 7.95% and 20.65%
- Population Fragmented Nuclei (%) [5]: 1.03% and 6.84%
- Population Healthy Nuclei (%) [5]: 83.45% and 44.74%
- Population Hoechst High Intensity Objects (%) [5]: 0%
- Population Membrane Permeable-Phenotype (%) [5]: 2.71% and 1.18%
- Population Mitochondria Different-Phenotype (%) [5]: 49.88% and 61.18%
- Population Mitotic Cells (%) [5]: 92.05% and 79.35%
- Population Normal (%) [5]: 100%
- Population Apoptotic (%) [6]: 64.8% and 78.16%
- Population Fragmented Nuclei (%) [6]: 2.93% and 2.01%
- Population Healthy Nuclei (%) [6]: 60.41% and 39.6%
- Population Hoechst High Intensity Objects (%) [6]: 0.87% and 1.32%
- Population Membrane Permeable-Phenotype (%) [6]: 0.97% and 3.39%
- Population Mitochondria Different-Phenotype (%) [6]: 96.6% and 88.14%
- Population Mitotic Cells (%) [6]: 35.2% and 21.84%
- Population Normal (%) [6]: 99.13% and 98.68%
- Population Pyknosed Nuclei (%) [6]: 36.66% and 58.39%
- Population Tubulin-Different-Phenotype (%) [6]: 73.3% and 91.53%
- Total Cell Count [6]: 344 and 151
